Screening results as filed in PubChem BioAssay.
Shown are actives, neighbours in structure and some others; about 3.5% of the full set was active somewhere.
MrgX1 antag = antagonists of human MrgX1 receptor, primary screen, HEK293 cells, Fluo-4 calcium flux; Mas-related G-protein coupled receptor member X1 (Homo sapiens), Q96LB2; BAM8-22 antagonism; active compounds read low; B-score at 10 µM; hit rate 1.3% among 310,000;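 active = calcium-response B-score plate-corrected more than 3 library SD below zero, starting fluorescence within 5 deviations, no agonist response on first addition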;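 also: peak minus trough fluorescence over baseline after final BAM8-22 challenge near maximal dose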
Target sequence (Q96LB2 whole entry, looked up): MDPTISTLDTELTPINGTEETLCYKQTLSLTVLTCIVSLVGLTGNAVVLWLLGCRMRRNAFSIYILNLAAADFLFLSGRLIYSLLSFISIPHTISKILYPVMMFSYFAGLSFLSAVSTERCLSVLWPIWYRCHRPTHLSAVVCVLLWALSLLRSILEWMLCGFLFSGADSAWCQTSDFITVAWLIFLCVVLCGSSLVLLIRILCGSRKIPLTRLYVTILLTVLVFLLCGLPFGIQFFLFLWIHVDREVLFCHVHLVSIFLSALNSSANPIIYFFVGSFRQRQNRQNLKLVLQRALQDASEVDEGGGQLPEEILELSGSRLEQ
MrgX1 ag = agonists of human MrgX1 receptor, primary screen, HEK293 cells, Fluo-4 calcium flux. Fluo-4 calcium fluorescence, agonist mode; active compounds read high. hit rate 0.44% among 310,000. Mas-related G-protein coupled receptor member X1 (Homo sapiens), Q96LB2. B-score at 10 µM;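 active = calcium response B-score plate-corrected fluorescence ratio at least 3 library SD, with starting fluorescence B-score inside 5 SD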
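Test system: HEK293 cells stably expressing human MrgX1 receptor; amount: 15,000 cells per well; doses: compound delivered in addition one of three; times: overnight plating before 1 h dye loading; detection: Fluo-4 NW calcium-flux fluorescence, kinetic read; read-out basis: B-scored fluorescence response ratio; controls: positive and negative controls per plate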
RGS4 block = RGS4 inhibitors, primary screen, cell-based, HEK293 M3R inducible RGS4, calcium flux; Fluo-4 calcium flux; active compounds read high; triggered by carbachol at its EC20; B-score at 10 µM; hit rate 0.45% among 310,000; AID 463165, 2010;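 active = B-score, a plate-corrected calcium signal, over three deviations above library mean, with baseline fluorescence within five deviations of library mean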;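 also: RGS4 expression induced by doxycycline in cells with stable M3 receptor; B-score is computed from the integrated fluorescence ratio over baseline after carbachol; higher B-score means a larger calcium signal and so more RGS4 inhibition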
Target sequence (P49798 whole entry, looked up): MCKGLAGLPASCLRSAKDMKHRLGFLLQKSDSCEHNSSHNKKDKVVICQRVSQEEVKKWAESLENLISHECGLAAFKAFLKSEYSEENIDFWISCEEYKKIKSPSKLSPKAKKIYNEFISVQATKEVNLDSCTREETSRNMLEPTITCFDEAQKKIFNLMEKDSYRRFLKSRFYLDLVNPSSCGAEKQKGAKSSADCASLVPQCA
MrgX1 PAM = positive allosteric modulators of MrgX1, primary screen, HEK293 cells, Fluo-4 calcium flux | Mas-related G-protein coupled receptor member X1 (Homo sapiens), Q96LB2 | FDSS; active compounds read high | B-score at 10 µM | hit rate 0.63% among 310,000;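 active = plate-corrected calcium response at least 3 library SD above typical, normal starting fluorescence, not activating the receptor alone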;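 also: compound read alongside a low EC10 to EC30 dose of BAM8-22 agonist; peak minus trough fluorescence over baseline measured at the second addition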
RGS4 act = RGS4 potentiators or activators, primary screen, cell-based, HEK293 M3R inducible RGS4, calcium flux | carbachol calcium flux Fluo4; active compounds read low | B-score at 10 µM | hit rate 0.92% among 310,000;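 active = B-score of the integrated calcium signal more than 4 SD below the library mean, with starting fluorescence not abnormally high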;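 also: negative B-score means reduced calcium response which marks RGS4 activation or potentiation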
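Also added: carbachol at ECmax as muscarinic agonist stimulus; Assay system: HEK293 cells with stable M3R and inducible RGS4; Timing: overnight RGS4 induction, 30 min dye load 37 °C, 20 min compound RT; Measured by: Fluo4-AM (2 µM) calcium-flux fluorescence, kinetic read.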
* hit, by the source's call.

Screening CCC(=O)Nc1ccc(NC(=O)c2ccc3c(c2)OCO3)cc1 returned MrgX1 antag inactive, MrgX1 ag inactive, RGS4 block inactive, MrgX1 PAM inactive and RGS4 act inactive.
Screening CC(C)(C)C(=O)O/N=C(\N)c1c(Cl)cccc1Cl returned MrgX1 antag inactive, MrgX1 ag inactive, RGS4 block inactive, MrgX1 PAM inactive and RGS4 act -9.1*.
Cc1sc2ncnc(N3CCOCC3)c2c1C was read as MrgX1 antag inactive, MrgX1 ag inactive, RGS4 block inactive, MrgX1 PAM inactive and RGS4 act inactive.
For COc1ccc(/C=c2\sc3nc(=O)c(C)nn3c2=O)c(OC)c1 the results were MrgX1 antag inactive, MrgX1 ag 27*, RGS4 block inactive, MrgX1 PAM inactive and RGS4 act inactive.
`COc1ccccc1OCC(=O)OCC(=O)Nc1sccc1C(N)=O` gave MrgX1 antag inactive, MrgX1 ag inactive, RGS4 block inactive, MrgX1 PAM inactive and RGS4 act inactive.
For O=C(c1ccccc1)c1c2c(cc3sc4ccccc4[n+]13)-c1cccc3cccc-2c13 the results were MrgX1 antag -8.8*, MrgX1 ag inactive and MrgX1 PAM inactive.
`COc1ccc(-n2ncc3c(N4CCN(Cc5ccccc5)CC4)ncnc32)cc1` gave MrgX1 antag inactive, MrgX1 ag inactive, RGS4 block inactive, MrgX1 PAM inactive and RGS4 act -7.4*.
Cc1ccc(NC(=O)CN(C)C(=O)COC(=O)CNS(=O)(=O)c2ccc(Br)cc2Cl)cc1 was read as MrgX1 antag inactive, MrgX1 ag 59*, RGS4 block inactive, MrgX1 PAM inactive and RGS4 act inactive.
CC1(C)CC(=O)C(C(c2ccc(Br)cc2)C2C(=O)CC(C)(C)CC2=O)C(=O)C1 was read as MrgX1 antag inactive, MrgX1 ag 41*, RGS4 block inactive, MrgX1 PAM inactive and RGS4 act inactive.
For COc1cc(/C=N/NC(=O)NC23CC4CC(CC(C4)C2)C3)ccc1OCC(N)=O the results were MrgX1 antag inactive, MrgX1 ag inactive, RGS4 block inactive, MrgX1 PAM inactive and RGS4 act -8.1*.
CCSCc1nnc(SCC(=O)Nc2nccs2)n1CC was read as MrgX1 antag inactive, MrgX1 ag inactive, RGS4 block inactive, MrgX1 PAM inactive and RGS4 act inactive.
Screening O=[N+]([O-])c1ccc(N2CCOCC2)cc1O returned MrgX1 antag inactive, MrgX1 ag inactive, RGS4 block inactive, MrgX1 PAM inactive and RGS4 act inactive.
Screening CCOC(=O)/C(C#N)=C/c1c(N2CCN(c3ccccc3)CC2)nc2c(C)cccn2c1=O returned MrgX1 antag inactive, MrgX1 ag inactive, RGS4 block inactive, MrgX1 PAM inactive and RGS4 act -7.8*.
`CCOc1ccccc1NC(=O)CN1C(=O)COc2ccc(C)cc21` gave MrgX1 antag inactive, MrgX1 ag inactive, RGS4 block inactive, MrgX1 PAM inactive and RGS4 act inactive.
For Clc1ccc(CSc2ncn(-c3ccccc3)n2)cc1 the results were MrgX1 antag inactive, MrgX1 ag inactive, RGS4 block inactive, MrgX1 PAM inactive and RGS4 act -7.2*.
`CCOCCCn1c(C)nc2c(c1=O)c1nc3ccccc3nc1n2-c1ccc2c(c1)OCCO2` gave MrgX1 antag inactive, MrgX1 ag inactive, RGS4 block inactive, MrgX1 PAM inactive and RGS4 act inactive.
For C=CCn1c(SCc2csc(-c3ccc(C)cc3)n2)nnc1-c1ccccc1OC the results were MrgX1 antag -6*, MrgX1 ag inactive, RGS4 block inactive, MrgX1 PAM inactive and RGS4 act inactive.
COc1ccc(NC(=S)N(CCCN2CCCC2)Cc2ccco2)cc1 was read as MrgX1 antag inactive, MrgX1 ag inactive, RGS4 block inactive, MrgX1 PAM inactive and RGS4 act inactive.
`Cc1c(C(=O)OCc2nc3scc(-c4ccccc4)c3c(=O)[nH]2)cccc1[N+](=O)[O-]` gave MrgX1 antag inactive, MrgX1 ag inactive, RGS4 block inactive, MrgX1 PAM inactive and RGS4 act inactive.
`Clc1ccc(-c2cn(-c3ccccc3)c3[n+]2CCS3)cc1` gave MrgX1 antag inactive, MrgX1 ag inactive, RGS4 block inactive, MrgX1 PAM inactive and RGS4 act -8.7*.
For Cc1ccc(C(=O)OCC(=O)c2ccc(S(=O)(=O)N3CCCCC3)cc2)o1 the results were MrgX1 antag inactive, MrgX1 ag inactive, RGS4 block inactive, MrgX1 PAM inactive and RGS4 act inactive.
For Cc1cc(C)c2c(=O)n(CC(=O)NCCCN3CCN(c4ccccc4F)CC3)sc2n1 the results were MrgX1 antag inactive, MrgX1 ag inactive, RGS4 block inactive, MrgX1 PAM inactive and RGS4 act -9.6*.
Screening CC1(C)OC(=O)C(=CNc2ccccc2)C(=O)O1 returned MrgX1 antag -7.3*, MrgX1 ag inactive, RGS4 block inactive, MrgX1 PAM inactive and RGS4 act inactive.
`CC(C)C1C(C#N)=C(N)Oc2n[nH]c(C(C)(C)C)c21` (stereo unspecified) gave MrgX1 antag inactive, MrgX1 ag inactive and MrgX1 PAM inactive.
CC1(C)C(=O)OC(/C=C\c2cccc([N+](=O)[O-])c2)C(C)(C)C1=O (stereo unspecified) was read as MrgX1 antag inactive, MrgX1 ag inactive, RGS4 block inactive, MrgX1 PAM inactive and RGS4 act inactive.
For CCOc1ccccc1C1NC(=O)c2ccccc2O1 (stereo unspecified) the results were MrgX1 antag inactive, MrgX1 ag inactive, RGS4 block inactive, MrgX1 PAM inactive and RGS4 act inactive.
Screening Cc1nn(-c2ccccc2)c(Cl)c1/C=N/NC(=O)OC(C)(C)C returned MrgX1 antag inactive, MrgX1 ag inactive, RGS4 block inactive, MrgX1 PAM inactive and RGS4 act -8*.
`OC(c1cccs1)(c1cccs1)C1C[N+]2(CF)CCC1CC2` (stereo unspecified) gave MrgX1 antag inactive, MrgX1 ag inactive, RGS4 block inactive, MrgX1 PAM inactive and RGS4 act -8.4*.
